According to ChEMBL document CHEMBL1136810, “Design and synthesis of plasmepsin I and plasmepsin II inhibitors with activity in Plasmodium falciparum-infected cultured human erythrocytes” (J Med Chem, 2003):

Key:
[1] = biological target: Plasmepsin II (Plasmodium falciparum, UniProt P46925); assay: Binding affinity for Plasmodium falciparum plasmepsin-2.
Outline: (§1)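 Fluorogenic protease assay in 100 mM sodium acetate pH 4.5 with 10% glycerol and 0.01% Tween 20. Pro-Plm II at 3 nM had its pro-sequence removed by 40 min preincubation at room temperature. Plm I was matched to similar activity. Pro-cathepsin D at 50 ng/mL was activated 20 min at 37 °C. Inhibitors in DMSO (1% final) were added before 3 μM DABCYL/EDANS peptide substrate. Fluorescence rise was read over 10 min. IC50 came from a competitive-isotherm fit and was converted to Ki using Km.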

[2] = biological target: Cathepsin D (Homo sapiens, UniProt P07339); assay: In vitro binding affinity for human cathepsin D.; outline: as §1
Sequence of Cathepsin D (P07339 65-162 limits assumed): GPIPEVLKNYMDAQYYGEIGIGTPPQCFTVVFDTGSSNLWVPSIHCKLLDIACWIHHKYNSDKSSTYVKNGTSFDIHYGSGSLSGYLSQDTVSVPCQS
Sequence of Cathepsin D (P07339 169-412 limits assumed): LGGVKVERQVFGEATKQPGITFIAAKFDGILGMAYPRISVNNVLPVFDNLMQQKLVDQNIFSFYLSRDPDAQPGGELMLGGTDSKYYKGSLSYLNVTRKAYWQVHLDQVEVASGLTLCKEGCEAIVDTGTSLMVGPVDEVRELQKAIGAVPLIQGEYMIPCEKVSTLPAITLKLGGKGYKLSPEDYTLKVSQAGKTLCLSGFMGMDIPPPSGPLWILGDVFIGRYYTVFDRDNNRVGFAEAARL

[3] = biological target: Plasmepsin I (Plasmodium falciparum, UniProt P39898); assay: Binding affinity for Plasmodium falciparum plasmepsin-1.; outline: as §1
Sequence of Plasmepsin I (P39898 whole entry): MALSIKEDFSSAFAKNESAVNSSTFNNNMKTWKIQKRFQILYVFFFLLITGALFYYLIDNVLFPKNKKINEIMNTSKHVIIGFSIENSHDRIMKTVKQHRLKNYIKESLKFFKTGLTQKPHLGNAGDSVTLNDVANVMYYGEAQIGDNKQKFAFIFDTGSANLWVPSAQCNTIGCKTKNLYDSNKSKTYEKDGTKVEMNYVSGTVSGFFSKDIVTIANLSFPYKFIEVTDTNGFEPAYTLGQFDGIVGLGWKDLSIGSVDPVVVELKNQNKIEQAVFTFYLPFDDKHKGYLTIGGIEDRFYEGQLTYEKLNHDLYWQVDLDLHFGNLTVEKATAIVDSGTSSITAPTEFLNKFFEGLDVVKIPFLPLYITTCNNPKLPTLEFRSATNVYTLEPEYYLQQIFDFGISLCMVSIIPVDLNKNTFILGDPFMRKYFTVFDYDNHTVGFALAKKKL

[4] = tested on: Plasmodium falciparum; assay: Effective dose against Plasmodium falciparum in red blood cells; assay type: functional; settings: read-out: ED50 (the source's name)
[5] = tested on: Caco-2; assay: Permeability in Caco-2 cells was determined; assay type: functional, cell-based; settings: Homo sapiens
[6] = tested on: Plasmodium falciparum; assay: Percent inhibition of Plasmodium falciparum in erythrocytes at 5 uM; assay type: functional
[7] = tested on: Plasmodium falciparum; assay: Percent inhibition of Plasmodium falciparum in red blood cells at 5 uM; assay type: functional
[8] = tested on: Plasmodium falciparum; assay: Percent inhibition against Plasmodium falciparum infected red blood cells at 5 uM; assay type: functional

Sequence of Plasmepsin II (P46925 whole entry): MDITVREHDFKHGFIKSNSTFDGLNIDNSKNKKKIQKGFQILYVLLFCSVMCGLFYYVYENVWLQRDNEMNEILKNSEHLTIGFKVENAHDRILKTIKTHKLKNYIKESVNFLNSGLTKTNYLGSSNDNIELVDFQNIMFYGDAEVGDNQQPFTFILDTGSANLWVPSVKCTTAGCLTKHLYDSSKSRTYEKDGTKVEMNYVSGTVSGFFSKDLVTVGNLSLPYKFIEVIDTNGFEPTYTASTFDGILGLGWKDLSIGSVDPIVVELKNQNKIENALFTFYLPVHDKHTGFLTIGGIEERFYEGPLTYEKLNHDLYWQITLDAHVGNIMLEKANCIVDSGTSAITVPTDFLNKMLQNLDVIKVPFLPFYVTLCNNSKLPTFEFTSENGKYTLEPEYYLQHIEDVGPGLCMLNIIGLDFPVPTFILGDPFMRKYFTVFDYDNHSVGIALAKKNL

Cc1ccc(-c2cccc(C[C@H](NC[C@H](O)[C@H](Cc3ccccc3)NC(=O)[C@@H](NC(=O)c3ccccn3)C(C)C)C(N)=O)c2)cc1
Ki [1]: 930 nM | Ki [2]: 1900 nM | Ki [3]: 1100 nM

Cc1ccc(-c2ccc(C[C@H](NC[C@H](O)[C@H](Cc3ccccc3)NC(=O)[C@@H](NC(=O)c3ccccn3)C(C)C)C(N)=O)cc2)cc1
Ki [1]: 121 nM | EC50 [4]: 1600 nM | Ki [3]: 115 nM

CC(C)[C@H](NC(=O)c1ccccn1)C(=O)N[C@@H](Cc1ccccc1)[C@@H](O)CN[C@@H](C)C(N)=O
Ki [1]: > 2000 nM | Ki [2]: > 2000 nM | Ki [3]: > 2000 nM

CC(C)[C@H](NC(=O)c1ccccn1)C(=O)N[C@@H](Cc1ccccc1)[C@@H](O)CN[C@@H](Cc1ccc(-c2ccccc2)cc1)C(N)=O
Ki [1]: 117 nM | Papp [5]: 10.3 ×10⁻⁶ cm/s | Ki [2]: > 2000 nM | Ki [3]: 68 nM

CC(C)[C@H](NC(=O)c1ccccn1)C(=O)N[C@@H](Cc1ccccc1)[C@@H](O)CN[C@H](C(N)=O)c1ccccc1
Ki [1]: > 2000 nM | Ki [2]: > 2000 nM | Ki [3]: > 2000 nM

CCCCNC(=O)C[C@H](O)[C@H](CC(C)C)NC(=O)[C@@H](NC(=O)Cc1ccc2ccccc2c1)C(C)CC (stereo partly drawn)
Ki [1]: 50 nM | Ki [2]: 320 nM

CC(C)[C@H](NC(=O)c1ccccn1)C(=O)N[C@@H](Cc1ccccc1)[C@@H](O)CN[C@@H](Cc1ccccc1)C(N)=O
Ki [2]: > 2800 nM

CC(C)[C@H](NC(=O)c1ccccn1)C(=O)N[C@@H](Cc1ccccc1)[C@@H](O)CN[C@@H](Cc1cccc(OS(=O)(=O)C(F)(F)F)c1)C(N)=O
Ki [1]: > 2000 nM | Ki [2]: 1700 nM | Ki [3]: 469 nM

CC(C)[C@H](NC(=O)c1ccccn1)C(=O)N[C@@H](Cc1ccccc1)[C@@H](O)CN[C@@H](Cc1ccc(-c2cccc(N)c2)cc1)C(N)=O
inhibition at 5 µM [6]: 77% | Ki [1]: 150 nM | Ki [3]: 63 nM

CC(C)[C@H](NC(=O)c1ccccn1)C(=O)N[C@@H](Cc1ccccc1)[C@@H](O)CN[C@@H](Cc1cccc(-c2cccc(N)c2)c1)C(N)=O
Ki [1]: 129 nM | Ki [2]: > 2000 nM | inhibition at 5 µM [7]: 69% | Ki [3]: 530 nM

CC(C)C[C@H](NC(=O)[C@H](C)NC(=O)C[C@H](O)[C@H](Cc1ccccc1)NC(=O)[C@@H](NC(=O)c1ccccn1)C(C)C)C(N)=O
Ki [1]: 0.56 nM

CC(C)[C@H](NC(=O)c1ccccn1)C(=O)N[C@@H](Cc1ccccc1)[C@@H](O)CN[C@@H](Cc1ccc(Br)cc1)C(N)=O
inhibition at 5 µM [8]: 35% | Ki [1]: 540 nM | Ki [2]: > 2000 nM | Ki [3]: 98 nM

COc1ccccc1-c1cccc(C[C@H](NC[C@H](O)[C@H](Cc2ccccc2)NC(=O)[C@@H](NC(=O)c2ccccn2)C(C)C)C(N)=O)c1
Ki [1]: 1430 nM | Ki [2]: > 2000 nM | Ki [3]: 1300 nM

CC(C)[C@H](NC(=O)c1ccccn1)C(=O)N[C@@H](Cc1ccccc1)[C@@H](O)CN1C(=O)NC(=O)[C@@H]1Cc1ccc(-c2ccccc2)cc1
Ki [1]: 928 nM | Ki [2]: > 2000 nM | Ki [3]: 2050 nM

CC(C)[C@H](NC(=O)c1ccccn1)C(=O)N[C@@H](Cc1ccccc1)[C@@H](O)CN[C@@H](Cc1cccc(-c2ccccc2)c1)C(N)=O
Ki [1]: 579 nM | Ki [2]: 1600 nM | Ki [3]: 1000 nM

CC(C)[C@H](NC(=O)c1ccccn1)C(=O)N[C@@H](Cc1ccccc1)[C@@H](O)CN[C@H](Cc1ccccc1)C(N)=O
Ki [2]: > 2000 nM

CC(C)C[C@H](NC[C@H](O)[C@H](Cc1ccccc1)NC(=O)[C@@H](NC(=O)c1ccccn1)C(C)C)C(N)=O
Ki [2]: > 2800 nM

CC(C)[C@H](NC(=O)c1ccccn1)C(=O)N[C@@H](Cc1ccccc1)[C@@H](O)CN1C(=O)NC(=O)[C@@H]1Cc1ccc(Br)cc1
Ki [1]: 1900 nM | Ki [2]: > 2000 nM | Ki [3]: > 2000 nM

COc1ccccc1-c1ccc(C[C@H](NC[C@H](O)[C@H](Cc2ccccc2)NC(=O)[C@@H](NC(=O)c2ccccn2)C(C)C)C(N)=O)cc1
Ki [1]: 379 nM | Ki [3]: 437 nM

CC(C)C[C@H](NC[C@H](O)[C@H](Cc1ccccc1)NC(=O)c1ccccn1)C(N)=O
Ki [1]: > 2000 nM | Ki [2]: > 2000 nM | Ki [3]: > 2000 nM
